Measurements from different studies.
Lines come from different studies, so protocols differ.
EGFR: Epidermal growth factor receptor (EGFR, Homo sapiens, UniProt P00533)
EGFR L858R/T790M: Epidermal growth factor receptor (EGFR, Homo sapiens, UniProt P00533, L858R/T790M)

Structure (SMILES) | target | test | setting | quantity | result
Cn1cncc1[C@](O)(COc1ccc(C#N)cc1-c1ccc(OC(F)(F)F)cc1)c1ccc(C#N)cc1 | Epidermal growth factor receptor (EGFR, Homo sapiens, UniProt P00533, del747-752/P753S) | cell-free assay, competition with immobilised ligand | 1 µM | remaining binding | 76%
COc1ncccc1-c1cnn2ccc(N3CCN(C(=O)OC(C)C)CC3)nc12 | EGFR | binding, competition with immobilised ligand | 1 µM | remaining binding | 89%
CC(C)(C)c1cc(C=C(C#N)C#N)cc(Br)c1O | EGFR | enzyme activity, inhibitor | 0.5 µM | remaining activity | 106%
C[C@H](C(=O)N[C@H]1COc2ccccc2[C@@H]1S(C)(=O)=O)c1ccc(F)cc1 | EGFR | enzyme activity, inhibitor | 10 µM | inhibition | 1%
Cc1nn(C)cc1-c1nc2c(N3CCN(Cc4ccc(Cl)cc4)CC3)c(Cl)cnc2[nH]1 | Epidermal growth factor receptor (EGFR, Homo sapiens, UniProt P00533, T790M) | binding, competition with immobilised ligand | 1 µM | remaining binding | 82%
Nc1ncc(-c2nc(N3CCOCC3)nc(N3CCOCC3)n2)c(C(F)F)n1 | Epidermal growth factor receptor (EGFR, Homo sapiens, UniProt P00533, L861Q) | cell-free assay, competition with immobilised ligand | 10 µM | remaining binding | 77%
CC(C)[C@@H]1NC(=O)[C@H](C)NC(=O)[C@H](C)NC(=O)[C@H](Cc2ccc(O)cc2)NC(=O)[C@H](Cc2ccc(O)cc2)NC(=O)[C@H](Cc2ccccc2)NC(=O)[C@@H](Cc2ccc(O)cc2)NC(=O)CSC[C@@H](C(=O)NCC(N)=O)NC(=O)[C@H](C)NC(=O)[C@H](CCCNC(=N)N)NC(=O)[C@H](CCCNC(=N)N)NC(=O)[C@H](Cc2ccc(O)cc2)NC(=O)[C@H](C(C)C)NC(=O)[C@H](C(C)C)NC(=O)[C@H](CC(N)=O)NC1=O | EGFR | binding, SPR |  | kon | 38800 M⁻¹ s⁻¹
N#CC1(c2ccccn2)CCN(Cc2cc(C(=O)O)c(=O)n3ccccc23)CC1 | EGFR | cell-free assay, competition with immobilised ligand | 1 µM | remaining binding | 83%
C#Cc1n[nH]c2c(-c3cn([C@@H](C)c4ccccc4)c(=O)[nH]c3=O)cc(F)cc12 | EGFR L858R/T790M | enzyme activity, inhibitor | 0.1 µM | inhibition | -4.9%
c1ccc(C(NCCNC(c2ccccc2)c2ccccc2)c2ccccc2)cc1 | EGFR | enzyme activity, inhibitor | 10 µM | inhibition | -8%
C#Cc1n[nH]c2c(-c3cn([C@@H](C)c4ccccn4)c(=O)[nH]c3=O)cc(F)cc12 | EGFR L858R/T790M | enzyme activity, inhibitor | 0.1 µM | inhibition | -3.6%
COc1ccc2c(c1)/C(=C/c1cnc[nH]1)C(=O)N2 | EGFR | cell-free assay | 0.5 µM | remaining signal | 99.4%
Cn1cc(-c2cc(F)cc(N3CCn4c(cc5c4CCCC5)C3=O)c2CO)cc(Nc2ccc(N3CCN(C4COC4)CC3)cn2)c1=O | EGFR | enzyme activity, inhibitor | 0.1 µM | inhibition | 7%
